Common to all, as to assay type: functional
In test [1] the test system is Cricetinae gen. sp. The test can be described thus: Concentration needed to achieve 50% kill of chinese hamster cells under oxygenated conditions on exposure for 2 hours. The following applies: in Cricetulus griseus, read-out: ED50 (the source's name). The method, boiled down:
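V-79 Chinese hamster monolayers in MEM with 15% fetal calf serum; ~200 cells plated, attached 2 h, then exposed to a range of drug concentrations for 2 h at 37 °C in air. Drug medium was replaced with fresh medium and cells incubated 6 days at 37 °C in 95% air/5% CO2. Colony formation was scored and the concentration giving 50% kill determined.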

Test [2] is described as follows: Radiosensitizing effectivity evaluated as its ability to sensitize hypoxic Chinese hamster cells (V-79) towards ionizing radiation at 0.5 mM. In a few lines:
(§1)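 Asynchronous V-79 monolayers in MEM with 15% fetal calf serum were exposed to drug at the maximum nontoxic level (1 mM or less). Cultures were made hypoxic by flushing with 95% N2/5% CO2 and irradiated at 400–3000 rad. Full survival curves were obtained, and the enhancement ratio was calculated as D0 of hypoxic controls divided by D0 of hypoxic drug-treated cells.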

A short description of test [3]: Radiosensitizing effectivity evaluated as its ability to sensitize hypoxic Chinese hamster cells (V-79) towards ionizing radiation at 0.1 mM. In a few lines: as §1
Test [4] is described as follows: Radiosensitizing effectivity evaluated as its ability to sensitize hypoxic Chinese hamster cells (V-79) towards ionizing radiation at 1 mM. The method, boiled down:
as §1

The nature of test [5]: Radiosensitizing effectivity evaluated as its ability to sensitize hypoxic Chinese hamster cells (V-79) towards ionizing radiation at 0.25 mM. In a few lines:
as §1

pEC50: −log10 of the molar value.

Turning to `CC1Cn2c([N+](=O)[O-])cnc2O1` (centres undefined), the pEC50 in test [1] was 3.21. Besides, the Enhancement ratio in test [2] is reported as 1.1.

For the compound `CC1Cn2cc([N+](=O)[O-])nc2O1` (centres undefined), the pEC50 in test [1] was 2.82. Also, the Enhancement ratio in test [3] came to 1.2.

On to `O=[N+]([O-])c1cn2c(n1)OC(CO)C2` (centres undefined), for which, in test [1], the pEC50 was 2.55. Moreover, the Enhancement ratio in test [4] is recorded as 1.

Turning to `O=[N+]([O-])c1cn2c(n1)OC(CCl)C2` (centres undefined), the pEC50 in test [1] was 2.89. Besides, the Enhancement ratio in test [3] worked out at 1.1.

With `COCC1Cn2cc([N+](=O)[O-])nc2O1` (centres undefined), the pEC50 in test [1] is 2.82. The Enhancement ratio in test [3] was determined as 1.1.

As for `COCC(O)Cn1cc([N+](=O)[O-])nc1[N+](=O)[O-]` (centres undefined), the pEC50 in test [1] is 2.66. Moreover, the Enhancement ratio in test [2] came out at 2.1; in test [3], 1.8.

`O=[N+]([O-])c1cnc2n1CC(CCl)O2` (centres undefined): the pEC50 in test [1] is 3.21. The Enhancement ratio in test [2] came to 1.1.

On to `COCC1Cn2c([N+](=O)[O-])cnc2O1` (centres undefined), for which the pEC50 in test [1] is 3.17. Further, the Enhancement ratio in test [4] is recorded as 1.

Turning to `O=[N+]([O-])c1cnc2n1CCO2`, in test [1], the pEC50 was 3.00. The Enhancement ratio in test [5] was 1.6.

Source of the values: ChEMBL document CHEMBL1121870, “Potential radiosensitizing agents. 2. Synthesis and biological activity of derivatives of dinitroimidazole with oxiranes” (1981).
